Measurements as given in ChEMBL document CHEMBL1137637, “Quinuclidine derivatives as potential antiparasitics” (Antimicrob Agents Chemother, 2007).
Values after ≈ are worked out from the molar mass of the structure shown.

How the values were obtained:
[1] = target: T1, Farnesyltransferase, putative (Leishmania major, UniProt Q4Q5W4); experiment: Inhibition of Leishmania major recombinant squalene synthase expressed in Escherichia coli by liquid scintillation counter
T1 sequence (Q4Q5W4 whole entry): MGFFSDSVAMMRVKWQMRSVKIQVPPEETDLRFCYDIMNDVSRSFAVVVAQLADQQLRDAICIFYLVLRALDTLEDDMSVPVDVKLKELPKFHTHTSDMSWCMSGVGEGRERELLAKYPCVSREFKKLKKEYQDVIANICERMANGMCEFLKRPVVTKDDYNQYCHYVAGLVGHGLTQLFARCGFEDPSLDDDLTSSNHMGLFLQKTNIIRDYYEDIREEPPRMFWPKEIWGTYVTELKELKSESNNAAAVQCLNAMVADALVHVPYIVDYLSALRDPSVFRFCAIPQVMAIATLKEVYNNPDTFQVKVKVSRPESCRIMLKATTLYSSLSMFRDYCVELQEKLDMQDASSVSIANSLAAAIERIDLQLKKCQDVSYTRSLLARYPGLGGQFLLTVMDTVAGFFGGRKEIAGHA
Outline: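 Soluble E. coli extract expressing L. major SQS truncated by 16 N-terminal and 40 C-terminal residues. Buffer: 50 mM phosphate pH 7.4, 20 mM MgCl2, 5 mM CHAPS, 1% Tween 80, 10 mM DTT, BSA, 0.25 mM NADPH, and a glucose-6-phosphate/G6PDH regenerating system. Substrate 0.5 μM radiolabelled farnesyl pyrophosphate. Squalene band counted by scintillation. IC50 from hyperbolic plot of five concentrations in duplicate, usually run twice.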

[2] = test system: Leishmania amazonensis; experiment: Antileishmanial activity against Leishmania mexicana amazonensis promastigotes by trypan blue exclusion method; format: functional, organism-based
Outline: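 L. mexicana amazonensis promastigotes cultured in liver infusion-tryptose medium with lactalbumin and 10% FCS at 26°C, unagitated. Cultures started at 2 × 10⁶ cells/ml and drug added at 0.5–1 × 10⁷ cells/ml. Density counted by electronic particle counter and hemocytometer. Viability by trypan blue exclusion. Triplicate growth experiments.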

[3] = test system: Leishmania donovani; experiment: Antileishmanial activity against Leishmania donovani MHOM/ET/67/L82 axenic amastigotes after 72 hrs by resazurin assay; format: functional, organism-based; settings: MHOM/ET/67/L82, 72 h
Outline: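 L. donovani MHOM/ET/67/L82 amastigotes grown axenically at 37°C in synthetic minimal medium at pH 5.4 with 10% heat-inactivated FBS under 5% CO2. 1 × 10⁵ amastigotes per well with seven threefold dilutions, 30 to 0.041 μg/ml. After 72 h, resazurin added for 2–4 h more. Fluorescence read at ex 536/em 588 nm. IC50 taken from sigmoidal curve. Run in duplicate, with an independent repeat for actives.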

[4] = test system: L6; experiment: Cytotoxicity against rat L6 cells after 72 hrs by resazurin assay; format: cell-based; settings: L6, 72 h
Outline: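 L-6 cells seeded at 4 × 10⁴ cells/ml in RPMI 1640 with 10% FBS and 2 mM L-glutamine. After 24 h, medium replaced with serial drug dilution and incubated for 72 h at 37°C in 5% CO2. Resazurin added for 2–4 h, fluorescence read at ex 536/em 588 nm. IC50 from sigmoidal curve. Duplicate, with an independent repeat for actives.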

[5] = test system: Trypanosoma cruzi; experiment: Antitrypanosomal activity against trypomastigotes of Trypanosoma cruzi Tulahuen C2C4 containing lacZ gene in rat L6 cells after 4 days by chlorophenol red-beta-D-galactopyranoside/Nonidet assay; format: functional, organism-based; settings: Tulahuen C2C4, L6, 96 h
Outline: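 L-6 rat myoblasts seeded at 2,000 cells/well in RPMI 1640 with 10% FBS and 2 mM L-glutamine. After 24 h, 5,000 T. cruzi Tulahuen C2C4 lacZ trypomastigotes added with serial drug dilution. Incubated at 37°C in 5% CO2 for 4 days. CPRG/Nonidet substrate added and colour read at 540 nm after 2–4 h. IC50 from sigmoidal curve. Duplicate determinations.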

[6] = test system: Trypanosoma brucei rhodesiense; experiment: Trypanocidal activity against Trypanosoma brucei rhodesiense STIB 900 bloodstream form after 72 hrs by resazurin assay; format: functional, organism-based; settings: STIB 900, 72 h
Outline: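 T. b. rhodesiense STIB 900 bloodstream forms in MEM with 2-mercaptoethanol and 15% heat-inactivated horse serum, with serial drug dilutions. Incubated 72 h at 37°C in 5% CO2. Resazurin added for 2–4 h more, fluorescence read at ex 536/em 588 nm. IC50 from sigmoidal curve. Duplicate, with an independent repeat for actives.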

[7] = test system: Plasmodium falciparum; experiment: Antiplasmodial activity after 48 hrs against chloroquine and pyrimethamine-resistant Plasmodium falciparum K1 in human erythrocytes by [3H]hypoxanthine uptake; format: functional, organism-based
Outline: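 P. falciparum K1 in human red cells in RPMI 1640 with 5% Albumax, exposed to serial drug dilutions. Incubated 48 h at 37°C under reduced oxygen, then 0.5 μCi [³H]hypoxanthine per well for 24 h more. Cells harvested onto glass-fibre filters and counted by scintillation. Result expressed as % of untreated control, with IC50 from sigmoidal curve. Duplicate, plus an independent repeat for actives.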

[8] = test system: Leishmania amazonensis; experiment: Inhibition of sterol biosynthesis in Leishmania mexicana amazonensis promastigotes assessed as reduction in exogenous cholesterol level at 10 uM after 96 hrs by gas-liquid chromatography; format: functional; set-up: scale not given: the % may be the effect or the level left
Outline: (§1)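 L. mexicana promastigotes exposed to compound for 96 h. Total lipids extracted and neutral sterols separated from polar lipids by silicic acid column chromatography. Sterols analysed by TLC and by quantitative capillary gas-liquid chromatography with mass spectrometry. Composition expressed as mass % of free sterols, compared with untreated control.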

[9] = test system: Leishmania amazonensis; experiment: Inhibition of sterol biosynthesis in Leishmania mexicana amazonensis promastigotes assessed as reduction in endogenous 5-dehydro episterol level at 10 uM after 96 hrs by gas-liquid chromatography; format: functional; set-up: scale not given: the % may be the effect or the level left; outline: as §1
[10] = test system: Leishmania amazonensis; experiment: Inhibition of sterol biosynthesis in Leishmania mexicana amazonensis promastigotes assessed as reduction in endogenous episterol level at 10 uM after 96 hrs by gas-liquid chromatography; format: functional; set-up: scale not given: the % may be the effect or the level left; outline: as §1
[11] = test system: Leishmania amazonensis; experiment: Inhibition of sterol biosynthesis in Leishmania mexicana amazonensis promastigotes assessed as reduction in endogenous cholesta-5,7,24-trien-3beta-ol level at 10 uM after 96 hrs by gas-liquid chromatography; format: functional; set-up: scale not given: the % may be the effect or the level left; outline: as §1

| Structure (SMILES) | IC50 [1] [µM] | MIC [2] [µM] | IC50 [3] [µM] | IC50 [4] [µM] | IC50 [5] [µM] | IC50 [6] [µM] | IC50 [7] [µM] | Activity [8] [%] | Activity [9] [%] | Activity [10] [%] | Activity [11] [%] |
| --- | --- | --- | --- | --- | --- | --- | --- | --- | --- | --- | --- |
| C1=C(c2cc3ccccc3o2)C2CCN1CC2 | > 1 | > 10 | 82 | 177 | 61.3 | 17.1 | 6.2 | 12.2 | 60 | 27.8 |  |
| COCCCOc1ccc(C#C[C@@]2(O)CN3CCC2CC3)c(Cc2ccccc2)n1 | 0.033 |  |  |  |  |  |  |  |  |  |  |
| CO[C@H]1CN(c2ccc(C#C[C@@]3(O)CN4CCC3CC4)c(Cc3ccccc3)n2)C[C@H]1O | 0.013 |  |  |  |  |  |  |  |  |  |  |
| Oc1ccc(C#CC2(O)CN3CCC2CC3)cc1 (stereo not given) | > 1 | > 10 | 20 | > 370 | 90.4 | 53 | 18.7 | 20.1 | 64.2 | 15.7 |  |
| OC1(C#Cc2cccnc2)CN2CCC1CC2 (stereo not given) | > 1 | > 10 | 9.2 | > 394 | > 131 | 173 | 18.9 | 12.9 | 75.9 | 11.2 |  |
| OC[C@H]1CC2CCN1C[C@@H]2C#Cc1cnc2ccccc2c1 (stereo not given in full) | > 1 | > 10 | 40.3 | 38.9 | 33.8 | 10.9 | 2.7 | 18.7 | 69.7 | 11.6 |  |
| CCOC(=O)c1ccc(C#C[C@H]2CN3CCC2C[C@@H]3CO)cc1 (stereo not given in full) | > 1 | > 10 | > 96 | 55.2 | 18.8 | 3.8 | 1.1 | 23.6 | 55.5 | 11.4 | 9.5 |
| OC1(C#Cc2cnccn2)CN2CCC1CC2 (stereo not given) | > 1 | 3 (≈ 0.688 µg/mL) |  |  |  |  |  | 33.8 | 52 | 14.2 |  |
| C1=C(c2cnc3ccccc3c2)C2CCN1CC2 | > 1 | > 10 | 72.4 | 276 | 51.1 | 22.4 | 15 | 18.2 | 74.5 | 7.3 |  |
| Cc1ccc(N)cc1C#CC1(O)CN2CCC1CC2 (stereo not given) | > 1 | > 10 | 28.5 | > 351 | > 117 | 62.4 | 11.7 | 20.7 | 72.8 | 6.5 |  |
| OC1(C#Cc2ccc3cc[nH]c3c2)CN2CCC1CC2 (stereo not given) | > 1 | > 10 | 11.4 | > 338 | 26.2 | 19.9 | 7.1 | 19.9 | 62.6 | 17.5 |  |
| Nc1ccc(C#CC2(O)CN3CCC2CC3)cn1 (stereo not given) | > 1 | > 10 | 10.8 | > 370 | 97 | 5.7 | > 21 | 13.2 | 75.2 | 11.6 |  |
| OC1(C#Cc2ccc(Cl)nc2)CN2CCC1CC2 (stereo not given) | > 1 | > 10 | 16.3 | > 342 | > 114 | 53.3 | 9.3 | 20.1 | 71.7 | 8.2 |  |
| COC(=O)c1ccc(N)c(C#CC2(O)CN3CCC2CC3)c1 (stereo not given) | > 1 | > 10 | 17.2 | > 300 | 44.9 | 30.8 | 10.9 | 19.3 | 74.3 | 6.4 |  |
| OC[C@H]1CC2CCN1C[C@@H]2C#Cc1ccc2ccccc2c1 (stereo not given in full) | > 1 | > 10 | 12 | 50.4 | 5.3 | 1.4 | 3 | 23.1 | 65.7 | 11.2 |  |
| CCOc1ccc(C#CC2(O)CN3CCC2CC3)cc1 (stereo not given) |  | > 10 | 10.5 | > 332 | 21.2 | 5.4 | 5.9 | 30 | 45.4 | 24.6 |  |
| O=C(O)c1ccc(C#CC2(O)CN3CCC2CC3)cc1 (stereo not given) | > 100 | > 10 | > 111 | > 332 | 90.2 | 146 | > 18.4 | 21.9 | 70.9 | 7.2 |  |
| COc1ccc(C#CC2(O)CN3CCC2CC3)cc1 (stereo not given) | > 1 | > 10 | 7 | > 350 | 67.2 | 18.4 | 8.2 | 19.8 | 66.8 | 13.4 |  |
| OC[C@@H]1CC2CCN1C[C@@H]2C#Cc1ccc2ccccc2c1 (stereo not given in full) | > 1 | > 10 | 22.6 | 40.1 | 4.7 | 1.1 | 2.1 | 15.4 | 68.4 | 9.6 | 6.6 |
| O=C(O)c1cc(C#CC2(O)CN3CCC2CC3)ccc1O (stereo not given) | > 1 | > 10 |  |  |  |  |  | 20.4 | 74 | 5.6 |  |
| CC(=O)c1ccc(C#CC2(O)CN3CCC2CC3)s1 (stereo not given) | > 1 | > 10 | 18.9 | 194 | 72.6 | 30.3 | 10.2 | 22.3 | 67.8 | 9.9 |  |
| CCCCCCCCCCCCCCCCOP(=O)([O-])OCC[N+](C)(C)C [MILTEFOSINE] |  |  | 0.338 |  |  |  |  |  |  |  |  |
| COc1cc([C@@H]2c3cc4c(cc3[C@H](O)[C@H]3COC(=O)[C@H]23)OCO4)cc(OC)c1OC [PODOFILOX] |  |  |  | 0.014 |  |  |  |  |  |  |  |
